Measured values: the EternaBench riboswitch data

System: MS2 coat protein
Experiment: apparent Kd, MS2 coat protein; higher = weaker binding; RNA-MaP array; FMN 200 µM where present
Outline: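 In 100 mM Tris-HCl pH 7.5, 80 mM KCl, 4 mM MgCl2, BSA, DTT, yeast tRNA and Tween-20, SNAP-549-labelled MS2 coat protein was titrated from 0.7 or 1.5 nM, doubling to 3 µM, over designs transcribed by stalled E. coli RNA polymerase on Illumina sequencing-chip clusters. This was done first without ligand, then with ligand held constant. After green signal was normalised to red-channel RNA signal and control-cluster median Fmax, the apparent Kd was taken as the median of filtered per-cluster binding-curve fits.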

[1] = designed as: OFF switch for flavin mononucleotide, no ligand
[2] = ligand present: flavin mononucleotide, designed as: OFF switch for flavin mononucleotide
[3] = designed as: ON switch for flavin mononucleotide, no ligand
[4] = ligand present: flavin mononucleotide, designed as: ON switch for flavin mononucleotide

| Sequence | apparent Kd [1] [nM] | apparent Kd [2] [nM] | apparent Kd [3] [nM] | apparent Kd [4] [nM] |
| --- | --- | --- | --- | --- |
| UCGCUGUCAGGAUAUCUUAUAUAGAACAUGAGGAUCACCCAUGUUCAUGUAUUCUGUGAGAGAGAAGGGACUCCUU | 15 | 17.4 | – | – |
| GUGUACAGAGGAUAUACAUAAGCAUGGAAACAUGCAACCUCACAUGAGGAUCACCCAUGUAGAAGGCUGUACAC | 161 | 65.3 | – | – |
| AGUUGGCGAGGAUAUACAUGAGGAUCACCCAUGUGAAAUCGAGAAAAAAUAGGGAAAAGUAGAAGGCGCAGACA | 10.3 | 12.1 | – | – |
| AGUUAAUAUCGAGGAUAUCCUCAUCUACAUGAGGAUCACCCAUGUAAGCAUGGAGAAGGCGAUAUUAACAGCAUGUUACAUGCA | – | – | 112 | 10.5 |
| CGGGUCUGAGGAUAUCCAUCUUCAUACAUGAGGAUCACCCAUGUUCACCCUUGGGUUCCCGGAGAAGGCAGUUUUC | 65 | 67.8 | – | – |
| UUGUUAUGUGUAGGAUAUGCAUAUUAUUAUUAUGCAGAAGGACAUGAGGAUCACCCAUGUGUAUUGUUAUUAUAUAUUAUAUAU | 22.8 | 30.5 | – | – |
| AAAUAGUCAGGAUAUACAUGAGGAUCACCCAUGUAAACUUUUAGUUUAAUUUGAAUGUGUAGAAGGGACAUUAA | 28.1 | 33 | – | – |
| AGGAGGUCAGGAUAUGCUGCUCGUCACUUGCGUGAUGAGUAGCAGAAGGGACAUGAGGAUCACCCAUGUAAAUA | 48.7 | 86.7 | – | – |
| ACAUUUAAUACAGGAUAUGUUAGUAUACAGUUGAUUGGUUAUUACAUUAUAACAGAAGGGUAGAACAUGAGGAUCACCCAUGUA | – | – | 153 | 73.2 |
| GCAGUAUCAGGAUAUACAUGAGGAUCACCCAUGUGACUCCAUAGGAAGCUAUGUGGAUGUAGAAGGGAUCACUG | 54.6 | 183 | – | – |
| AGAGCCUCGUGAGGAUAUACAUGAGGAUCACCCAUGUAAAUGGAAUAACGGAGGAAACUCCGAAUGUAGAAGGCACGAGGCUCA | 79.9 | 966 | – | – |
| GUAGCUAGUAAAGGAUAUUAGUGUGUGUAAUAUUGAGAAGGUUACAUGAGGAUCACCCAUGUGAUCAAUCACUGUUAAGGUUGC | 6.29 | 6.33 | – | – |
| UUUAUAAAUUAGAAGGCGGGAUGAAUUACAAUAGACAUGAGGAUCACCCAUGUGUAUUCAUGUCUUGAGGAUAUAGUCAUAUAU | – | – | 271 | 110 |
| CCGGGUCGGGAGGAUAUUCGGGCCCAAGGGCUUGGAGAAGGCUCGACAUGAGGAUCACCCAUGUAAGUGUAAGG | 345 | 698 | – | – |
| CAUGUGUAAGGAUAUGACAAUGGUAUCUUCGGAUACCAUUGUCAGAAGGUACAUGAGGAUCACCCAUGUAGAUC | 55 | 240 | – | – |
| AUUAGUAAUAAGGAUAUCACUAGCUGCGGCUAGUGAGAAGGUAUUACAUGAGGAUCACCCAUGUGAUUAAUUAA | 76.4 | 418 | – | – |
| AGAACGUCAGGAUAUCCAACAACAAGUAAAUAGAGAAGAAGGGAGAAGGGACAUGAGGAUCACCCAUGUAAGAA | 51.4 | 45.9 | – | – |
| GGUGGACAUGAGGAUCACCCAUGUGAGGAUAUCGGCCGGCUAGUGGCGGCUGGCUUCACGAGAAGGCGCAUAGU | 85.8 | 107 | – | – |
| GUUUACCGAGGAUAUACAUGAGGAUCACCCAUGUUCCUAAUAAACAUCGGUUCAGCGUGUAGAAGGCGGACCUA | 22.5 | 53.9 | – | – |

| Sequence | apparent Kd [1] [nM] | apparent Kd [2] [nM] | apparent Kd [3] [nM] | apparent Kd [4] [nM] |
| --- | --- | --- | --- | --- |
| CAAAGUUGGUAAGGAUAUCCCACAUUAUUCUGACCCGUGCAAGCUACAUGAGGAUCACCCAUGUGGGAGAAGGUGCGGUAAAGA | 6.16 | 6.11 | – | – |
| CGCGAAAACAUAGGAUAUUGUUACAUGAGGAUCACCCAUGUCAACCAUGUAGCUCGAAUUGUUGUCAAGAAGGAUGAGGUCGCG | – | – | 18.4 | 22 |
| GUCGUGCGGCUUUGCUGUACGAGUACAUGAGGAUCACCCAUGUAGGAUAUGGUUCGUUUUGCGUGCCAGAAGGGCGUGCGUUGU | 25.5 | 24.8 | – | – |
| UGGUACAUCGGAGGAUAUCAUGUGAAAACAUGAGGAUCACCCAUGUCGAUGGAGACAUCGGAGAUUGAGAAGGCCGAUGUACCU | – | – | 1470 | 49.9 |
| AUCAGCUCGUCAGGAUAUACCUCACUGCGUCAGCAGUGUGGUAAGAUCACAUGAGGAUCACCCAUGUAGAAGGGACGAGCUGAU | 6.44 | 6.19 | – | – |
| UCGACCGGCGCCGGUCGAACAUGAGGAUCACCCAUGUACUCCAGAAGGCCGCCCAAGAACGGAGUGGAGGAUAUGGAGGUUCUC | – | – | 77.1 | 22.3 |
| UUGUUGUAUGUAGGAUAUGCAUAUUAUUAUUAUGCAGAAGGACAUGAGGAUCACCCAUGUGUAUUAUUAUUAUAUAUUAUAUAU | 25.5 | 44.1 | – | – |
| AUGCCAAAAGGAGGAUAUGGAGCCUUAUUGGCUCCAGAAGGCUUGACAUGAGGAUCACCCAUGUGGCAGUGGUCUAAUGACCAC | – | – | 18.5 | 15.1 |
| UGUGUUGCGCAGGAUAUGCUGGACAUGAGAGCUGCAGAAGGGCGAACAUGAGGAUCACCCAUGUUUUCCUCGGC | 14.1 | 14.6 | – | – |
| AUUAACUACAUAGGAUAUUGAUACAUGAGGAUCACCCAUGUCACCCAUUUAUAUAUUAAUAUUGACAAGAAGGAUGUGGUUACA | – | – | 13.1 | 6.13 |
| UGAGCAUCAGGAUAUAUGUGGCGACCGUGAGGUCGAAGGUUACAUGAGGAUCACCCAUGUAGAAGGGAUGUUCU | 62.6 | 203 | – | – |
| AAGUCGAGCGUGAGGAUAUCGUUCGAACGACAGAACGAGAAGGCACAUGAGGAUCACCCAUGUGAUUAAGUUCA | 15.8 | 18.6 | – | – |
| AGGUAGUCAGGAUAUUAUUUUUAGCGGGAUAACGCUGAGGGUGAGAAGGGACAUGAGGAUCACCCAUGUUUUGA | 258 | 191 | – | – |
| AGUCCACAUGAGGAUCACCCAUGUGAGGAUAUCGAUGUCCCAGGGCGGGUGCGGGACUCGAGAAGGCACUAGGU | 34.5 | 110 | – | – |
| CUGCUCCGUGUAGGAUAUCCGGGCAACCAAUCCGGAGAAGGACAUGAGGAUCACCCAUGUAUGUUAUUAUCACGUGAAGCGUCC | 23 | 25.3 | – | – |
| AAAAAACAUGAGGAUCACCCAUGUCAAAAGACAUGAGGAUAUGUACAGACUUCGGUCUGUACAGAAGGCAUGUCUU | – | – | 25.7 | 18.4 |
| AUGAGUAAAGCAGGAUAUCUAUUGUCUCAGUAACAUGAGGAUCACCCAUGUAGAGAAGGGCUUAGUCAUUCACUUCGGAGUUGU | 14.8 | 38 | – | – |
| CCAUGCAUAGCGAUAUGAUCGAGAGAUCAUGUCGCUAAAUUUAGAAGGACAUGAGGAUCACCCAUGUAGGAUAUGGGAGCAUGG | – | – | 11.7 | 8.26 |
| AGAAACUACGAGAAGGACAUGAGGAUCACCCAUGUUUCCACUUAGUGGCAUGUAGGAUAUCGUAGUUUCAGGAUCGUGAGAUCA | 5.58 | 16.6 | – | – |

| Sequence | apparent Kd [1] [nM] | apparent Kd [2] [nM] | apparent Kd [3] [nM] | apparent Kd [4] [nM] |
| --- | --- | --- | --- | --- |
| GGUGCGUUUGUGAGGAUAUGCUGGUCCUUGGAUCCGCAGAAGGCACAUGAGGAUCACCCAUGUGGUGUCGUACC | 289 | 40.3 | – | – |
| ACAGCGAUGGUUAGGAUAUCCACGAGUACUUCGUCGGAGAAGGAACAUGAGGAUCACCCAUGUAGAUCCCAGGG | 146 | 319 | – | – |
| UUUAAGCUCACAUGAGGAUCACCCAUGUCCGUUCGCCCGGACAGAAGGCACCCAUGACAAUGCGGUGAGGAUAUGUCAGCAAGG | – | – | 120 | 13.1 |
| AUCGCUCAGCAGAAGGGACUGACAUGAGGAUCACCCAUGUCUUUUAUGGUCAGGAUAUGUUGCCGAACCACGAAAAGUGGGUGC | – | – | 25.7 | 9.27 |
| GGAAAGCAAGGAUAUACAAACAAACAAACAAACAAAAGGGAACAUGAGGAUCACCCAUGUAGAAGGUGCAAACA | 41.7 | 37.5 | – | – |
| UUCUUACAUGAGGAUCACCCAUGUCAGGAUAUCUCCACACUGCGCUUGCGCAGUGUAUAGAGAAGGGACAGGCU | 49.4 | 47.5 | – | – |
| GAUUAACAUGAGGAUCACCCAUGUGAGGAUAUGGAAUGGCUCACUUUUCGAUUCCCGUCUAGAAGGCACAUCUU | 54.6 | 53.3 | – | – |
| CUUUUGUGAGGAUAUCAGUAGUAAAUAAAUAUAAUUACUACUGAGAAGGCACAUGAGGAUCACCCAUGUUCCUC | 39.7 | 274 | – | – |
| AUUUCAAUCUAUACUAUACAAACAACAUGAGGAUCACCCAUGUAGGAUAUCGUAUGUAUCAACUACGAGAAGGACAUAAUCUUA | 13.7 | 13.4 | – | – |
| CUUUUGUGAGGAUAUCAGUAGUAAAUUAAUAAAAUUACUACUGAGAAGGCACAUGAGGAUCACCCAUGUUCCUU | 14.5 | 29.5 | – | – |
| CAGGCGGAGUCAGGAUAUGCACGGUGGACCCAUAACAUGAGGAUCACCCAUGUUACUACGCCUCAGCAGAAGGGACAACCUCCU | – | – | 28.7 | 6.21 |
| UUUUAGUAAGGAUAUGCGUAGAUCUACGAAAGUAGAUCUACGCAGAAGGUACAUGAGGAUCACCCAUGUAGAUU | 21.5 | 26.7 | – | – |
| GCUCGUCGUGGAAGAGCAAAAGGACAGGAUAUCGCUUAAACAUGAGGAUCACCCAUGUCCGUUAACGAGAAGGGUCGAAUAAAU | – | – | 138 | 24.3 |
| AAUAAACACACAGGAUAUAGCAUCGUCGUUGCGAACUUAGCGACGACGAUGCUAGAAGGGUGAACACAUGAGGAUCACCCAUGU | – | – | – | 38.4 |
| UAUUUACAUGAGGAUCACCCAUGUCAGGAUAUGCGUCUAUCGUCGAAAGACGAUAGUUGCAGAAGGGACAAUAU | 62.8 | 123 | – | – |
| UGAUUUCAUGUAGGAUAUGCUUGGCGAAGCUACGCAGAAGGACAUGAGGAUCACCCAUGUUUUAGCGUCUGAGUAUAGAUUCUA | 30.6 | 187 | – | – |
| UAAGUUUUGGUAGGAUAUACUUUAAAUUUCUCUAUCCAUACAUGAGGAUCACCCAUGUUUACAUUGUAGAAGGACCACUAUGUU | 24.6 | 19.7 | – | – |
| ACAUGAGGAUCACCCAUGUAGAAUGGAGAAGGUAGAUACUUGUGACUCUCCCAUGUACAUAGGACUGAGGAUAUUCUAAUAAUU | – | – | 49.6 | 40.2 |
